In ChEMBL document CHEMBL1123911, “Dopamine agonists: effects of charged and uncharged analogues of dopamine” (1987):

Legend:
[1] = organism: Rattus norvegicus; assay: Ability to inhibit the K+-induced release of [3H]acetylcholine in normal striatal slices at 30 uM; type: functional; set-up: scale not given: the % may be the effect or the level left
Outline: (§1)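 Striatal slices in Krebs–Ringer bicarbonate with 0.6 mM ascorbic acid, 0.03 mM Na2EDTA and 11 mM glucose, gassed 95% O2/5% CO2, labelled 20 min with [3H]choline, then superfused at 0.5 mL/min. At 55 min, 12.5 mM K+ (Na+ lowered equimolarly) was applied for 10 min, with drug present from 10 min before. Scintillation counting gave fractional tritium release above spontaneous outflow, expressed as % of drug-free control.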

[2] = organism: Rattus norvegicus; assay: Ability to inhibit the K+-induced release of [3H]Acetylcholine in dopamine depleted striatal slices at 30 uM; type: functional; set-up: scale not given: the % may be the effect or the level left; outline: as §1
[3] = organism: Rattus norvegicus; assay: Ability to inhibit the K+-induced release of [3H]acetylcholine in normal striatal slices at 1 uM; type: functional; set-up: scale not given: the % may be the effect or the level left
Outline: (§2)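 Striatal slices in Krebs–Ringer bicarbonate with 0.6 mM ascorbic acid, 0.03 mM Na₂EDTA and 11 mM glucose, gassed with 95% O₂/5% CO₂. Slices were labelled 20 min with [³H]choline, then superfused at 0.5 mL/min. Drug was added 10 min before and during 12.5 mM K⁺ (Na⁺-compensated) for 10 min. K⁺-evoked fractional tritium release above baseline is given as % of drug-free control, ±SEM.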

[4] = organism: Rattus norvegicus; assay: Inhibition of stimulation of [3H]- acetylcholine release in rat striatal tissue; type: functional, Striatum; outline: as §1
[5] = organism: Rattus norvegicus; assay: Ability to inhibit the K+-induced release of [3H]acetylcholine in normal striatal slices at 0.1 uM; type: functional; set-up: scale not given: the % may be the effect or the level left; outline: as §2
[6] = organism: Rattus norvegicus; assay: Ability to inhibit the K+-induced release of [3H]acetylcholine in dopamine depleted striatal slices at 0.1 uM; type: functional; set-up: scale not given: the % may be the effect or the level left; outline: as §2
[7] = organism: Rattus norvegicus; assay: Ability to inhibit the K+-induced release of [3H]Acetylcholine in normal striatal slices at 60 uM; type: functional; set-up: scale not given: the % may be the effect or the level left; outline: as §2

With `C[S+](C)CC(O)c1ccc(O)c(O)c1.[I-]` (stereo not given) the Control [1] was 113%.
For `C[Se]CCc1ccc(O)c(O)c1`, the Control [1] was 95%.
In the case of `C[Se+](C)CCc1ccc(O)c(O)c1.[I-]`, the Control [1] is reported as 57% and the Control [2] is reported as 47%.
`C[S+](C)CCc1ccc(O)c(O)c1.[I-]` gave a Control [1] of 50% and a Control [2] of 61%.
With `CS(=O)(=O)CCc1ccc(O)c(O)c1` the Control [1] was 122%.
Work on `C[N+]1(C)CCc2cccc3c2[C@H]1Cc1ccc(O)c(O)c1-3` yielded a Control [3] of 59%.
Molecule `CSCCc1ccc(O)c(O)c1` has a Control [1] of 82%, an Inhibition [4] of 18% and a Control [2] of 100%.
`C[S+]([O-])CCc1ccc(O)c(O)c1` (stereo not given) showed a Control [1] of 101%.
`C[N+](C)(C)CCc1ccc(O)c(O)c1.[I-]` gave a Control [1] of 52% and a Control [2] of 53%.
`CN1CCc2cccc3c2[C@H]1Cc1ccc(O)c(O)c1-3` [APOMORPHINE] showed a Control [5] of 60% and a Control [6] of 56%.
`NCCc1ccc(O)c(O)c1` [DOPAMINE] was tested, and the Control [3] was 70% and the Control [1] was 40%.
`NC[C@H](O)c1ccc(O)c(O)c1` [NOREPINEPHRINE] was tested, and the Control [1] was 101% and the Control [7] was 85%.
